# ChEMBL document CHEMBL5316310, “Discovery of MK-8189, a Highly Potent and Selective PDE10A Inhibitor for the Treatment of Schizophrenia” (J Med Chem, 2023)
# What was measured:
# [1] = Protein binding in rat plasma assessed as unbound fraction; format: ADME, cell-free
# [2] = Plasma concentration in rat at 0.16 mg/kg, po measured after 1 hr; format: ADME, organism-based
# How it was run: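 Rat novel object recognition (episodic memory) study, orally dosed. Plasma drawn 1 h post dose at end of the experiment for compound level. n = 4/group, reported as mean (SEM).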
structure (smiles),measurement,setting,value
Cc1ccc([C@H]2C[C@@H]2COc2cc(NCc3nnc(C)s3)nc(C)n2)nc1 [MK-8189],Fu,[1],8.2%
same,concentration at 1 h,[2],18 nM
